“Also recorded” adds a separate entry of the source.
Assays:
[1] = test system: activating transcription factor 4 pathway; details: preclinical models of HCC; cited from earlier work
ECC10 xenograft = details: human gastric cancer cell line (ECC10) xenograft model; cited from earlier work
[2] = Plasma pharmacokinetics of E7386, noncompartmental analysis, Study 103; type: in vivo, human; details: 10-160 mg b.i.d.
Apc^Min/+ mice = details: cited from earlier work
[3] = test system: advanced, unresectable, or recurrent solid tumors; experiment: Antitumor activity by investigators, RECIST v1.1, Study 103; type: in vivo, human
Summary of the method: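 Investigators assessed tumors by CT/MRI every 8 weeks, at end of treatment and when clinically indicated, using the screening modality and settings, per RECIST v1.1. Endpoints were objective response (CR/PR), disease control (CR/PR/SD) and clinical benefit (CR, PR, or SD lasting ≥23 weeks). All patients receiving ≥1 dose of oral test compound (b.i.d., 28-day cycles) were analysed.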

[4] = test system: patients with advanced, unresectable, or recurrent solid tumors; experiment: Safety assessments; type: in vivo, human
Summary of the method: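 Safety covered all AEs of any grade, including DLTs and serious AEs, graded by NCI CTCAE v5.0. Hematology, chemistry and urinalysis were sampled before dosing at scheduled visits. Oral test compound was given b.i.d. in 28-day cycles (10-160 mg dose-escalation; 100 or 120 mg expansion). The analysis set was all patients receiving ≥1 dose.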

[5] = test system: patients with advanced, unresectable, or recurrent solid tumors; experiment: Bone assessments; type: in vivo, human
Summary of the method: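 Both parts used DXA bone density at screening, C2D1 and every 12 weeks (±7 days) from C1D1. Fasting serum β-CTX was measured at screening, C2D1, C3D1, then every 8 weeks and at end of treatment. Dose-escalation added β-CTX at C1D15; expansion added DXA (C2D1 ±7 days) at end of treatment and when clinically indicated. Osteoporosis (T-score < −2.5) and untreated bone metastasis excluded patients.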

bone formation = details: rats; 7-day repeated-dose toxicity study; ref Data on file; cited from earlier work
[6] = test system: patients with advanced, unresectable, or recurrent solid tumors; experiment: Dose-limiting toxicity evaluation; type: in vivo, human
Summary of the method: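 A 3 + 3 escalation started at 10 mg b.i.d. oral, given continuously in 28-day cycles; 10, 15 and 20 mg were predefined. Above 20 mg, steps were 100%, 40%-60% or 25%-39% depending on treatment-related grade 2 or ≥3 toxicity. DLTs were drug-related AEs in cycle 1 (28 days), graded by CTCAE v5.0. Patients dosed as planned in C1, or having a DLT, formed the analysis set.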

advanced solid tumors = details: 0 of 25; cited from earlier work
desmoid tumors = details: patients with desmoid tumors; cited from earlier work
endometrial cancer = details: cited from earlier work

Question: What does the source list for `C=CCN1CC(=O)N2[C@@H](Cc3ccc(O)cc3F)C(=O)N(Cc3cccc(N4CC(N5CCN(CC)CC5)C4)n3)C[C@@H]2N1C(=O)NCc1ccccc1` [E7386]?
Answer: Effect on activating transcription factor 4 pathway [1]: up-regulate the activating transcription factor 4 pathway; Tumor growth (ECC10 xenograft): inhibited tumor growth; E7386 exposure versus dose ([2]; single and repeat dose, large inter-subject variability): generally increased with dose; Time at which maximum plasma concentration was reached ([2]; after oral administration on C1D1): 0.5 to 2.0 h; Geometric mean accumulation ratios for AUC ([2]; for each dose): 1.12-3.81; Geometric mean accumulation ratios for Cmax ([2]; for each dose): 0.65-3.97; Polyp formation in the intestine (Apc^Min/+ mice): suppressed polyp formation; Patients achieving partial response (PR) ([3]; dose-escalation part, SBC at 15 mg b.i.d. and desmoid tumor at 80 mg b.i.d.): two; Partial responses ([3]; expansion part): No PRs were observed; Treatment duration with durable SD ([3]; expansion part, patient with CRC (APC/KRAS/TP53 mutations), 100 mg b.i.d., no tumor size reduction): ~7 months; Treatment duration with durable SD ([3]; expansion part, patient with HCC, 120 mg b.i.d., with tumor size reduction): ~7 months; Antitumor activity in patients with CRC ([3]; irrespective of APC mutation status): did not indicate antitumor activity; Treatment period of responder (PR) ([3]; patient with desmoid tumor, 80 mg b.i.d. cohort, ongoing at data cut-off): > 3.5 years; Treatment duration with durable SD ([3]; patient with solid pseudopapillary neoplasm of the pancreas, 30 mg b.i.d. cohort): > 2.5 years; Deaths due to TEAEs ([4]; both parts): No patients died due to TEAEs; Nausea (TEAE) frequency ([4]; dose-escalation part): 83.3%; Patients with grade ≥3 TEAEs ([4]; dose-escalation part): 15 patients; Patients with grade ≥3 anemia ([4]; dose-escalation part): four; Vomiting (TEAE) frequency ([4]; dose-escalation part): 61.1%; TEAEs leading to dose interruption ([4]; dose-escalation part, 13 patients): 36.1%; Patients with TEAEs ([4]; dose-escalation part, 35 of 36 patients): 97.2%; TEAEs leading to dose reduction ([4]; dose-escalation part, one patient (decreased appetite)): 2.8%; TEAEs leading to study-drug discontinuation ([4]; dose-escalation part, two patients, not considered related to treatment): 5.6%; Nausea (TEAE) frequency ([4]; expansion part): 84.2%; Patients with grade ≥3 TEAEs ([4]; expansion part): 10 patients; Patients with grade ≥3 anemia ([4]; expansion part): two; Patients with grade ≥3 hyponatremia ([4]; expansion part): two; Patients with grade ≥3 nausea ([4]; expansion part): one; TEAEs leading to study-drug discontinuation ([4]; expansion part): No patient in the expansion part discontinued the study drug due to TEAEs; Vomiting (TEAE) frequency ([4]; expansion part): 73.7%; TEAEs leading to dose interruption ([4]; expansion part, 5 patients): 26.3%; Patients with TEAEs ([4]; expansion part, 18 of 19 patients): 94.7%; TEAEs leading to dose reduction ([4]; expansion part, four patients): 21.1%; Patients with T-score < −2.5 as per DXA scan during the study ([5]; 1 of 55 patients, spine: −2.4 at screening to −2.6 on C2D1): 1.8%; Patients with asymptomatic, post-baseline elevations in β-CTX >1000 pg/ml ([5]; 7 of 55 patients): 12.7%; Bone fractures ([5]; either part of the study): No bone fractures were reported; also recorded: no bone fracture was observed; Doses at which effects on bone formation were observed (bone formation): ≥ 60 mg/kg; Patients with dose-limiting toxicities (grade 3 decreased appetite) ([6]; 160 mg b.i.d. cohort, cycle 1, dose-escalation): two; Dose-limiting toxicities ([6]; 10-120 mg b.i.d. cohorts, dose-escalation): no DLTs were observed; Recommended dose of E7386 monotherapy ([6]; oral, 28-day cycles): 120 mg b.i.d.

Question: For `Cc1c(-c2ccnc(C(F)(F)F)c2)ncn1CC(=O)Nc1ccc(-c2cnccn2)cn1` [RXC004], which “Objective response rate (ORR)” value (advanced solid tumors) is on record?
Answer: 0%

Question: For `C[C@@H]1C[C@H](C)CN(S(=O)(=O)c2ccc3c(c2)C(=NO)c2cc(S(=O)(=O)N4C[C@H](C)C[C@H](C)C4)ccc2C3=NO)C1` [tegavivint], which Nausea incidence (desmoid tumors) is on record?
Answer: 33%

B1: DKN-01: a DKK-1 antibody targeting the Wnt signaling pathway (antibody, chains of the INN, looked up, V domains shown)
VH: EVQLVESGGGLVQPGGSLRLSCAASGFTFSSYTMSWVRQAPGKGLEWVATISGGGFGTYYPDSVKGRFTISRDNAKNSLYLQMNSLRAEDTAVYYCARPGYNNYYFDIWGQGTTVTVSS
VL: EIVLTQSPATLSLSPGERATLSCHASDSISNSLHWYQQKPGQAPRLLIYYARQSIQGIPARFSGSGSGTDFTLTISSLEPEDFAVYYCQQSESWPLHFGGGTKVEIK
Question: For B1, which TEAE nausea incidence (endometrial cancer) is on record?
Answer: 48.3%

Question: What about the TEAE vomiting incidence (endometrial cancer) of the same molecule?
Answer: 24.1%

Question: What about the “Objective response rate (ORR)” value (endometrial cancer; endometrial cancer, 2 of 26) of the same molecule?
Answer: 7.7%

Source: article PMC12800764 (ESMO Open, 2025)
